# Laboratory results as given in PMC8137579 (Cancer research, 2021).
# “Also recorded” adds a separate entry of the source. Like-named read-outs stand apart in the source and are kept apart here.
# Columns and labels:
# [1] = aqueous solubility; type: physicochemical
# [2] = tested on: PDGx XD456 glioma cell line; experiment: PrestoBlue cell viability assay, XD456; type: cell-based, human; conditions: read-out: IC50 cell viability, 48 hours of treatment
# [3] = tested on: U251 glioma cell line; experiment: cell cycle analysis; type: cell-based; conditions: 10 uM for 18 hours
# [4] = tested on: LN229 glioma cell line; experiment: cell cycle analysis; type: cell-based; conditions: 10 uM for 18 hours
# [5] = tested on: U251 cell line; experiment: attached cell colony formation assay, U251; type: cell-based
# [6] = tested on: U251 cells expressing Fluc construct; experiment: split firefly luciferase assay, control reporter; type: cell-based
# Procedure, shortened: (§1)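 Stable U251 lines carried doxycycline-inducible HuR-Nluc plus HuR-Cluc (dimer reporter) or full-length Fluc (control reporter), kept under hygromycin B and G418. 30,000–50,000 cells/well were induced with doxycycline 0.75 ug/ml for 48 h, then given test compound or vehicle for 6 h. Luminescence was read with D-luciferin substrate.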
# [7] = tested on: U251 cell line; experiment: soft agar colony formation assay, U251; type: cell-based
# Procedure, shortened: (§2)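 Soft agar format: cells embedded in a 0.45% low-melting agarose top layer over a 0.9% agarose bottom layer. Colonies were stained with 0.1% crystal violet and counted after three weeks. n=3 attached, n=4 soft agar; Student t-test.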
# [8] = tested on: XD456 cell line; experiment: attached cell colony formation assay, XD456; type: cell-based, human
# [9] = tested on: U251 glioma cell line; experiment: PrestoBlue cell viability assay, U251; type: cell-based
# Procedure, shortened: (§3)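 PrestoBlue viability read-out after 48 h exposure to the test compound. U251 and LN229 were grown in DMEM/F12 with 10% FBS, 2 mM L-glutamine and 100 U/ml penicillin/streptomycin. Data were normalised to vehicle-treated cells, and dose-response curves were fitted with the Boltzmann equation to give IC50; n=5 per cell line.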
# [10] = tested on: Bcl2 and Mcl1 protein levels; experiment: western blot of Bcl2 and Mcl1 proteins in cytoplasmic fractions; type: cell-based; conditions: U251 and XD456; 10 uM for 48 hours
# Procedure, shortened: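 U251 and PDGx XD456 cells were treated for 48 h with test compound or vehicle. Nuclear and cytoplasmic fractions were separated with NE-PER reagents and verified by lamin A/C (nuclear) and tubulin alpha (cytoplasmic). Bcl2 and Mcl1 were detected by western blot.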
# [11] = tested on: LN229 glioma cell line; experiment: PrestoBlue cell viability assay, LN229; type: cell-based; conditions: read-out: IC50 cell viability, 48 hours of treatment
# Procedure, shortened: as §3
# [12] = in vivo pharmacokinetic assessment; parameters: species or system C57Bl/6 mice; conditions: mouse
# [13] = tested on: PDGx XD456 glioma cell line; experiment: cell cycle analysis; type: cell-based, human; conditions: 10 uM for 18 hours
# [14] = tested on: Mcl1 mRNA; experiment: Taqman quantification of Mcl1 mRNA in glioma cell lines; type: cell-based; conditions: for average decrease of Mcl1/18S mRNA ratio: 10 uM for 24 hours
# Procedure, shortened: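 Glioma cells (U251, U87, LN229) were exposed to 10 uM test compound or vehicle for 24 h. mRNA was isolated with RNeasy Mini Kit and QIAshredder columns. Bcl2, Mcl1 and 18S transcripts were quantified by Taqman gene-specific probes. Bcl2/18S and Mcl1/18S ratios were compared with vehicle control; three experiments.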
# [15] = tested on: cleaved caspase-3 and cleaved PARP; experiment: western blot of apoptosis markers; type: cell-based; conditions: glioma cell lines; 10 uM for 48 hours
# Procedure, shortened: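 Glioma cell lines were given 10 uM test compound or vehicle for 48 h. Cleaved PARP and cleaved caspase-3 were probed by western blot.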
# [16] = tested on: primary human astrocytes; experiment: toxicity in primary human astrocytes; type: cell-based
# Procedure, shortened: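 Primary human neurons (poly-L-lysine plates) or astrocytes were treated up to 25 uM for 48 h. Cells were fixed in 3.7% paraformaldehyde (pH 7.4) for 13 min, permeabilised with 0.3% Triton X-100 and blocked with 3% BSA/glycine. Staining used anti-cleaved caspase-3 (1:200, overnight 4°C) and Alexa 594 secondary, with DAPI counterstain. Percent positive cells was scored; at least three experiments.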
# [17] = tested on: XD456 cell line; experiment: soft agar colony formation assay, XD456; type: cell-based, human
# Procedure, shortened: as §2
# [18] = tested on: primary human neurons; experiment: toxicity in primary human neurons; type: cell-based
# [19] = molecular target: HuR dimerization (HuR-Nluc + HuR-Cluc reporter, U251 cells) (Homo sapiens, UniProt Q15717); experiment: cell-based split firefly luciferase - HuR dimerization assay
# Procedure, shortened: as §1
# [20] = tested on: HuR protein; experiment: western blot of HuR protein levels; type: cell-based
# [21] = tested on: PDGx XD456 intracranial glioma; experiment: in vivo mouse intracranial glioma model; parameters: species or system athymic nude mice; conditions: 15 mg/kg, twice a day for three weeks, intraperitoneal
# Procedure, shortened: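 Athymic nude mice bore intracranial PDGx XD456 cells transduced with firefly luciferase and EGFP. After 4.5 days of tumour establishment, mice were randomised to vehicle or test compound, 15 mg/kg ip twice daily for three weeks. Tumour bioluminescence (radiance) was imaged at weeks 2 and 3, with body weight tracked; n=5, Student t-test. Brain slices were checked for EGFP and immunostained for HuR, Bcl2 and Mcl1.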
# [22] = molecular target: kinases; experiment: SelectScreen kinase profiling; type: biochemical; conditions: compared to the parent SRI-41664
# Procedure, shortened: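 Done as an outsourced SelectScreen kinase profiling service. 10-point titrations were run against NTRK1, AAK1, IRAK1, PIM1 and cMET kinases.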
# [23] = molecular target: interaction of the HuR protein with Bcl2 and Mcl1 mRNAs (Homo sapiens, UniProt Q15717); experiment: HuR/mRNA co-immunoprecipitation assay; type: cell-based; conditions: U251 cells
# Procedure, shortened: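 Run in U251 cells with the RiboCluster Profiler RIP-assay kit and a polyclonal anti-HuR antibody. Co-precipitated Bcl2 and Mcl1 transcripts and 18S RNA were quantified by Taqman with gene-specific probes. Binding was compared with vehicle-treated control.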
# [24] = tested on: Bcl2 mRNA; experiment: Taqman quantification of Bcl2 mRNA in glioma cell lines; type: cell-based; conditions: 10 uM for 24 hours
# Chain of HuR dimerization (HuR-Nluc + HuR-Cluc reporter, U251 cells) (Q15717 2-326 limits assumed): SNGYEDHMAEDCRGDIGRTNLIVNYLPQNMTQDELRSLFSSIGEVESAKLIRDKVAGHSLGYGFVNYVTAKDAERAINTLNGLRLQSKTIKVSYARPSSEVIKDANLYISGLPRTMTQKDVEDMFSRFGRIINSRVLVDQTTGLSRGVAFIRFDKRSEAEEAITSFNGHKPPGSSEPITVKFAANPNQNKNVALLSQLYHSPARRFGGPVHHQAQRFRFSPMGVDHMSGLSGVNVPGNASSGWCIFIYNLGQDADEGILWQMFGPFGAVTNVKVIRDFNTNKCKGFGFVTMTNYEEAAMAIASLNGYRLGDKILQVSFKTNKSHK
# Chain of interaction of the HuR protein with Bcl2 and Mcl1 mRNAs (Q15717 2-326 limits assumed): as above
smiles,measurement,setting,value
CN(c1ccc2ncc(-c3ccc4cn[nH]c4c3)n2n1)C1CCOCC1 [SRI-42127],aqueous solubility,[1],readily soluble
same,IC50,[2],4 ± 0.6 µM
same,increase of cells in G1 phase compared to control,[3],97±33%
same,reduction of cells in S phase compared to control,[3],65±4%
same,increase of cells in G1 phase compared to control,[4],56±28%
same,reduction of cells in S phase compared to control,[4],60±3%
same,number of colonies,[5]; 3uM,49±28
same,number of colonies,[5]; 10 uM,No significant numbers of colonies were detected
same,half inhibition in the control reporter assay,[6],half inhibitions were not reached
same,number of colonies,[7]; 3uM,90±70
same,number of colonies,[7]; 10 uM,No significant numbers of colonies were detected
same,number of colonies,[8]; 3uM,34±12
same,number of colonies,[8]; 10 uM,No significant numbers of colonies were detected
same,"IC50 for inhibition of cell viability, after enhancement of HuR-dimer formation by two fold","[9]; U251 with dox-inducible HuR-dimerization reporters, 48 hours",8.0 ± 0.8 µM
same,IC50,"[9]; read-out: IC50 cell viability, U251, 48 hours of treatment",2.8 ± 0.6 µM
same,IC50,"[9]; read-out: IC50 for inhibition of cell viability, before enhancement of HuR-dimer formation, U251 with dox-inducible HuR-dimerization reporters, 48 hours",2.8 ± 0.4 µM
same,Bcl2 and Mcl1 protein levels in cytoplasmic fractions compared to control,[10],dramatic reduction
same,IC50,[11],3.2 ± 0.6 µM
same,brain-to-plasma concentration ratio,[12],0.42±0.05
same,BBB permeability,[12]; in vivo,superior BBB permeability
same,half-life,[12]; 10 mg/kg by IP,9.6 min
same,increase of cells in G1 phase compared to control,[13],210±40%
same,reduction of cells in S phase compared to control,[13],70±3%
same,average decrease of Mcl1/18S mRNA ratio,[14]; LN229,87±8%
same,average decrease of Mcl1/18S mRNA ratio,[14]; U87,86±7%
same,average decrease of Mcl1/18S mRNA ratio,[14]; U251,95±3%
same,average decrease of Mcl1/18S mRNA ratio,[14]; XD456,90±9%
same,reduction in Mcl1 mRNA compared to control,"[14]; range over U251, U87, LN229, XD456, 10 uM, 24 h",87–95%
same,signs of apoptosis,[15],cleaved caspase-3 and cleaved PARP
same,astrocyte cytotoxicity,[16]; concentrations below 15 uM,low neuronal and astrocyte cytotoxicity
same,cleaved caspase-3 activation in astrocytes,[16]; up to 15 uM,did not observe significant alterations
same,number of colonies,[17]; 3uM,39±6
same,number of colonies,[17]; 10 uM,No significant numbers of colonies were detected
same,decline of cellular metabolism of neurons,[18]; 25 uM for 48 hours,about 44%
same,neuronal cytotoxicity,[18]; concentrations below 15 uM,low neuronal and astrocyte cytotoxicity
same,cell numbers and cell sprouting of neurons,[18]; up to 15 uM for 48 hours,remained unchanged
same,morphological changes of neurons,[18]; up to 15 uM for 48 hours,no morphological changes
same,cleaved caspase-3 immunostaining in neurons,"[18]; up to 15 uM, 48 hours",no significant alterations
same,maximum inhibition of HuR dimerization,[19]; 6 hours of cell treatment,90±1%
same,"IC50 for inhibition of HuR dimerization, after increase in HuR dimerization by two fold","[19]; U251 with dox-inducible HuR-dimerization reporters, 6 hours",1.9 ± 0.1 µM
same,HuR inhibition potential in the presence of kinase inhibitors,[19]; all evaluated kinase inhibitors,retained its HuR inhibition potential
same,IC50,"[19]; read-out: IC50 for inhibition of HuR dimerization, before increase in HuR dimerization, U251 with dox-inducible HuR-dimerization reporters, 6 hours",1.2 ± 0.1 µM
same,IC50,"[19]; read-out: IC50 of inhibition of HuR dimerization, U251 cells co-expressing HuR-Nluc and HuR-Cluc, 6 hours of treatment",1.2 ± 0.2 µM
same,total HuR protein levels,"[20]; 3 uM and 10 uM, 8–12 hours of treatment",did not alter
same,HuR cytoplasmic levels versus control,[20]; prolonged treatment,decrease
same,tumor progression (tumor reporter luminescence signal) compared to control group,[21],reduction of tumor progression; also recorded: not statistically significant
same,weight changes compared to the control group,[21],not significant
same,kinase inhibition potential,[22],reduced kinase inhibition potential
same,interaction of HuR protein with Bcl2 and Mcl1 mRNAs compared to control,[23],significant reduction
same,average decrease of Bcl2/18S mRNA ratio,[24]; LN229,95±2%
same,average decrease of Bcl2/18S mRNA ratio,[24]; U87,95±2%
same,average decrease of Bcl2/18S mRNA ratio,[24]; U251,96±2%
same,average decrease of Bcl2/18S mRNA ratio,[24]; XD456,96±2%
